Assay results from ChEMBL document CHEMBL5346868 (Eur J Med Chem, 2023).

What was measured:
Enterovirus A71 = assay: Antiviral activity against human Enterovirus 71 BrCr infected in human RD cells assessed as reduction of virus induced cytopathic effect incubated for 3 days by MTS assay; format: functional, organism-based; conditions: Enterovirus A, 72 h
Procedure, shortened: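 Confluent RD cells (EMEM, 10% heat-inactivated FBS) are infected with ~100 CCID50 of EV71 BrCr and treated with a compound dilution series. After 3 days at 37 °C, 5% CO2, residual viability is measured by MTS. EC50 is the concentration giving 50% antiviral effect, from at least 2–3 independent experiments.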

[1] = Cytotoxicity against human RD cells by MTS assay; format: toxicity, cell-based
Procedure, shortened: (§1)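 Treated, uninfected RD or HeLa cells are run alongside the matching enterovirus CPE assays, with viability read by MTS. CC50 is the concentration giving a 50% adverse effect on host cells.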

[2] = Selectivity index, ratio of CC50 for human RD cells to EC50 for antiviral activity against human Enterovirus 71; format: toxicity; conditions: read-out: Ratio CC50/EC50
Procedure, shortened: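 SI is calculated as CC50 on uninfected RD cells divided by EC50 in the 3-day EV71 BrCr CPE-reduction MTS assay.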

SARS-CoV-2 = assay: Antiviral activity against SARS-CoV-2 BetaCoV/Belgium/GHB-03021/2020 infected in african green monkey Vero cells assessed as decline in virus induced cytopathogenicity measured after 4 days by argon laser scanning microscopic analysis; format: functional, organism-based; conditions: Severe acute respiratory syndrome coronavirus 2, BetaCoV/Belgium/GHB-03021/2020, Vero, 96 h
[3] = Cytotoxicity against african green monkey Vero E6 cells by MTS assay; format: toxicity, cell-based, Vero C1008; conditions: chlorocebus sabaeus
Procedure, shortened: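 Cytotoxicity is measured on treated, uninfected Vero E6 cells in parallel with the antiviral assays, using a standard MTS assay. CC50 is the concentration causing a 50% adverse effect on host cells.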

Zika virus = assay: Antiviral activity against ZIKV MR766 infected in african green monkey Vero E6 cells assessed as decline in virus induced cytopathogenicity measured after 5 days by MTS based microscopic analysis; format: functional, organism-based; conditions: MR766, Vero C1008, 120 h
Procedure, shortened: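 Vero E6 cells (10^4/well) are seeded in MEM with 2% FCS and left to adhere overnight. Cells are then infected with ZIKV MR766 (passaged in C6/36 cells) and given 2-fold serial compound dilutions. After 5 days, CPE is scored by MTS and by microscopy of fixed, stained cells. EC50 is the 50% antiviral effect.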

Coxsackievirus B3 = assay: Antiviral activity against Coxsackievirus B3 infected in african green monkey Vero cells assessed as reduction of virus induced cytopathic effect incubated for 3 days by MTS assay; format: functional, organism-based; conditions: Enterovirus B, 72 h
Procedure, shortened: (§2)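 Same setup as the EV71 assay: confluent monolayers (Vero A for CVB3; HeLa for CVA21, EV68, HRV-A02, HRV-B14) are infected with virus and treated with a compound dilution series. Incubation is 3 days at 37 °C, 5% CO2, and residual viability is read by MTS. EC50 is the 50% effective concentration, mean of at least 2 independent experiments.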

[4] = Cytotoxicity against african green monkey Vero cells by MTS assay; format: toxicity, cell-based; conditions: chlorocebus sabaeus
Coxsackievirus A21 = assay: Antiviral activity against Coxsackievirus 21 infected in human HeLa cells assessed as reduction of virus induced cytopathic effect incubated for 3 days by MTS assay; format: functional, organism-based; conditions: Enterovirus C, 72 h
Procedure, shortened: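 HeLa cells infected with coxsackievirus A21 (~100 CCID50) and treated with a compound dilution series, as in the EV71 set-up. Incubation was 3 days at 37 °C, 5% CO2, with residual viability quantified by MTS. EC50 is the concentration giving 50% antiviral effect. Values are means of ≥2 independent experiments.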

enterovirus D68 = assay: Antiviral activity against Human enterovirus 68 infected in human HeLa cells assessed as reduction of virus induced cytopathic effect incubated for 3 days by MTS assay; format: functional, organism-based; conditions: Enterovirus D, 72 h; procedure, shortened: as §2
rhinovirus A2 = assay: Antiviral activity against Human rhinovirus 2 infected in human HeLa cells assessed as reduction of virus induced cytopathic effect incubated for 3 days by MTS assay; format: functional, organism-based; conditions: Rhinovirus A, 72 h; procedure, shortened: as §2
rhinovirus B14 = assay: Antiviral activity against Human rhinovirus 14 infected in human HeLa cells assessed as reduction of virus induced cytopathic effect incubated for 3 days by MTS assay; format: functional, organism-based; conditions: Rhinovirus B, 72 h; procedure, shortened: as §2
[5] = Cytotoxicity against human HeLa cells by MTS assay; format: toxicity, cell-based; procedure, shortened: as §1

| SMILES | EC50 (Enterovirus A71) | CC50 [1] | selectivity ratio [2] | EC50 (SARS-CoV-2) | CC50 [3] | EC50 (Zika virus) | EC50 (Coxsackievirus B3) | CC50 [4] | EC50 (Coxsackievirus A21) | EC50 (enterovirus D68) | EC50 (rhinovirus A2) | EC50 (rhinovirus B14) | CC50 [5] |
| --- | --- | --- | --- | --- | --- | --- | --- | --- | --- | --- | --- | --- | --- |
| C[C@H](NP(=O)(OC[C@H]1O[C@@H](n2ccc3c(NCc4cccc(C(F)(F)F)c4)ncnc32)[C@H](O)[C@@H]1O)Oc1ccccc1)C(=O)OCc1ccccc1 (stereo partly specified) | 0.6 µM | 42.5 µM | 70.8 | > 100 µM | > 100 µM | – | – | – | – | – | – | – | – |
| OC[C@H]1O[C@@H](n2cnc3c(N4CCc5ccccc54)ncnc32)[C@H](O)[C@@H]1O | > 100 µM | > 100 µM | – | > 100 µM | > 100 µM | > 100 µM | – | – | – | – | – | – | – |
| C[C@H](NP(=O)(OC[C@H]1O[C@@H](n2cnc3c(NCc4cccc(C(F)(F)F)c4)ncnc32)[C@H](O)[C@@H]1O)Oc1ccccc1)C(=O)OCc1ccccc1 (stereo partly specified) | 0.017 µM | 9.18 µM | 542 | > 100 µM | – | – | – | – | – | – | – | – | – |
| CSC[C@H]1O[C@@H](n2cnc3c(NCc4cccc(S(F)(F)(F)(F)F)c4)ncnc32)[C@H](O)[C@@H]1O | 1.85 µM | 23.5 µM | 12.7 | > 100 µM | 46.4 µM | > 100 µM | – | – | – | – | – | – | – |
| CC(Nc1ncnc2c1ncn2[C@@H]1O[C@H](CO)[C@@H](O)[C@H]1O)c1ccccc1Cl (stereo partly specified) | > 100 µM | > 100 µM | – | > 100 µM | > 100 µM | > 100 µM | – | – | – | – | – | – | – |
| Cc1cccc(CNc2ncnc3c2ncn3[C@@H]2O[C@H](CO)[C@@H](O)[C@H]2O)c1 | 0.094 µM | > 100 µM | > 1060 | > 100 µM | > 100 µM | > 100 µM | > 100 µM | > 100 µM | 36.4 µM | 8.9 µM | > 100 µM | > 100 µM | > 100 µM |
| CSC[C@H]1O[C@@H](n2cnc3c(NC(C)c4ccccc4Cl)ncnc32)[C@H](O)[C@@H]1O (stereo partly specified) | > 100 µM | > 100 µM | – | > 100 µM | > 100 µM | > 100 µM | – | – | – | – | – | – | – |
| CSC[C@H]1O[C@@H](n2cnc3c(NCc4ccc(Cl)cc4)ncnc32)[C@H](O)[C@@H]1O | 8.05 µM | > 100 µM | > 12.1 | > 100 µM | > 100 µM | > 100 µM | – | – | – | – | – | – | – |
| CSC[C@H]1O[C@@H](n2ccc3c(NCc4cccc(Cl)c4)ncnc32)[C@H](O)[C@@H]1O | > 75 µM | > 100 µM | – | > 100 µM | > 100 µM | > 100 µM | – | – | – | – | – | – | – |
| CCOC(=O)/C=C/[C@H](C[C@@H]1CCNC1=O)NC(=O)[C@@H](CC(=O)[C@@H](NC(=O)c1cc(C)on1)C(C)C)Cc1ccc(F)cc1 | – | > 1 µM | > 111 | – | – | – | – | – | – | – | – | – | – |
| CSC[C@H]1O[C@@H](n2cnc3c(NC(C)c4cccc(Cl)c4)ncnc32)[C@H](O)[C@@H]1O (stereo partly specified) | 4.21 µM | 44.3 µM | 10.5 | > 100 µM | 50.8 µM | > 100 µM | – | – | – | – | – | – | – |
| CC(Nc1ncnc2c1ncn2[C@@H]1O[C@H](CO)[C@@H](O)[C@H]1O)c1cccc(Cl)c1 (stereo partly specified) | 1.07 µM | > 100 µM | > 93.5 | > 100 µM | > 100 µM | > 100 µM | > 100 µM | > 100 µM | > 100 µM | > 100 µM | > 100 µM | > 100 µM | > 100 µM |
| OC[C@H]1O[C@@H](n2cnc3c(NCc4ccccc4Cl)ncnc32)[C@H](O)[C@@H]1O | 0.117 µM | 28.2 µM | 241 | > 100 µM | > 100 µM | > 100 µM | – | – | – | – | – | – | – |
